# Measured values from ChEMBL document CHEMBL2146441, “2,6-Disubstituted imidazo[2,1-b][1,3,4]thiadiazoles: search for anticancer agents” (2012).
# Columns and labels:
# Type in all cases: functional
# COLO [1] = test: Cytotoxicity against human COLO […] cells assessed as cell growth at 10^-5 M after 48 hrs by SRB assay; conditions: read-out: Activity
# How it was run: (§1)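 NCI-60 screen: lines kept in RPMI 1640 with 5% FBS, seeded at 5000–40,000 cells/well by doubling time, preincubated 24 h at 37 °C in 5% CO2. Time-zero plates TCA-fixed at drug addition. DMSO stocks diluted in medium, 48 h exposure. Fixation in cold TCA (final 10% adherent, 16% suspension), 0.4% SRB stain, solubilised in 10 mM Tris base, A515. Percent growth computed against control and time-zero.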
# UACC-62 [2] = test: Cytotoxicity against human UACC62 cells assessed as cell growth at 10^-5 M after 48 hrs by SRB assay; conditions: UACC-62, 48 h, read-out: Activity
# ACHN = test: Cytotoxicity against human ACHN cells assessed as cell growth at 10^-5 M after 48 hrs by SRB assay; conditions: read-out: Activity; how it was run: as §1
# TK-10 = test: Cytotoxicity against human TK10 cells assessed as cell growth at 10^-5 M after 48 hrs by SRB assay; conditions: TK-10, 48 h, read-out: Activity
# U-251 = test: Growth inhibition of human U251 cells after 48 hrs by SRB assay; conditions: U-251, 48 h
# How it was run: (§2)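 Adherent NCI-60 lines grown in RPMI 1640 with 5% FBS, seeded at 5000–40,000 cells/well, and preincubated 24 h at 37 °C, 5% CO2. Compound, stocked in DMSO, given either once at 10^-5 M or at five 10-fold dilutions for 48 h. Cells fixed with cold TCA (final 10%), stained with 0.4% SRB, and read at 515 nm. GI50 taken as 50% reduction in net protein increase versus time-zero and control plates.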
# [3] = Growth inhibition of human NCI-ADR-RES cells after 48 hrs by SRB assay; how it was run: as §2
# T47D = test: Growth inhibition of human T47D cells after 48 hrs by SRB assay; conditions: for CC50: read-out: LC50 (the source's name); how it was run: as §2
# CCRF-CEM = test: Cytotoxicity against human CCRF-CEM cells assessed as cell growth at 10^-7 M after 48 hrs by SRB assay; conditions: read-out: Activity; how it was run: as §1
# MOLT-4 [4] = test: Cytotoxicity against human MOLT4 cells assessed as cell growth at 10^-7 M after 48 hrs by SRB assay; conditions: MOLT-4, 48 h, read-out: Activity
# A549 = test: Cytotoxicity against human A549 cells assessed as cell growth at 10^-7 M after 48 hrs by SRB assay; conditions: A549, 48 h, read-out: Activity; how it was run: as §1
# HOP-92 = test: Cytotoxicity against human HOP92 cells assessed as cell growth at 10^-7 M after 48 hrs by SRB assay; conditions: HOP-92, 48 h, read-out: Activity
# How it was run: (§3)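 NCI-60 five-dose screen. Cells were grown in RPMI 1640 with 5% FBS and seeded at 5000–40,000 cells/well according to doubling time. They were pre-incubated 24 h at 37 °C in 5% CO₂, and time-zero (Tz) plates were TCA-fixed at drug addition. Five 10-fold dilutions of DMSO stock were applied for 48 h. Read-out was SRB staining, 515 nm absorbance, with percent growth calculated versus Tz and untreated control.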
# NCI-H460 [5] = test: Cytotoxicity against human NCI-H460 cells assessed as cell growth at 10^-7 M after 48 hrs by SRB assay; conditions: NCI-H460, 48 h, read-out: Activity
# MOLT-4 [6] = test: Cytotoxicity against human MOLT4 cells assessed as cell growth at 10^-4 M after 48 hrs by SRB assay; conditions: MOLT-4, 48 h, read-out: Activity
# NCI-H226 [7] = test: Cytotoxicity against human NCI-H226 cells assessed as cell growth at 10^-4 M after 48 hrs by SRB assay; conditions: NCI-H226, 48 h, read-out: Activity
# COLO [8] = test: Cytotoxicity against human COLO […] cells assessed as cell growth at 10^-4 M after 48 hrs by SRB assay; conditions: read-out: Activity; how it was run: as §1
# SF-268 = test: Cytotoxicity against human SF268 cells assessed as cell growth at 10^-4 M after 48 hrs by SRB assay; conditions: SF-268, 48 h, read-out: Activity
# SNB-75 = test: Cytotoxicity against human SNB75 cells assessed as cell growth at 10^-4 M after 48 hrs by SRB assay; conditions: SNB-75, 48 h, read-out: Activity
# UACC-62 [9] = test: Cytotoxicity against human UACC62 cells assessed as cell growth at 10^-4 M after 48 hrs by SRB assay; conditions: UACC-62, 48 h, read-out: Activity
# CAKI-1 = test: Cytotoxicity against human Caki1 cells assessed as cell growth at 10^-7 M after 48 hrs by SRB assay; conditions: CAKI-1, 48 h, read-out: Activity; how it was run: as §1
# BT-549 = test: Cytotoxicity against human BT549 cells assessed as cell growth at 10^-7 M after 48 hrs by SRB assay; conditions: BT-549, 48 h, read-out: Activity; how it was run: as §1
# HL-60 [10] = test: Cytotoxicity against human HL60 cells assessed as cell growth at 10^-8 M after 48 hrs by SRB assay; conditions: HL-60, 48 h, read-out: Activity; how it was run: as §3
# NCI-H226 [11] = test: Cytotoxicity against human NCI-H226 cells assessed as cell growth at 10^-8 M after 48 hrs by SRB assay; conditions: NCI-H226, 48 h, read-out: Activity
# HCC 2998 = test: Cytotoxicity against human HCC2998 cells assessed as cell growth at 10^-8 M after 48 hrs by SRB assay; conditions: HCC 2998, 48 h, read-out: Activity; how it was run: as §3
# HCT-116 [12] = test: Cytotoxicity against human HCT116 cells assessed as cell growth at 10^-6 M after 48 hrs by SRB assay; conditions: HCT-116, 48 h, read-out: Activity; how it was run: as §3
# IGROV-1 = test: Cytotoxicity against human IGROV1 cells assessed as cell growth at 10^-6 M after 48 hrs by SRB assay; conditions: IGROV-1, 48 h, read-out: Activity; how it was run: as §3
# SN12C = test: Cytotoxicity against human SN12C cells assessed as cell growth at 10^-6 M after 48 hrs by SRB assay; conditions: read-out: Activity
# PC-3 = test: Cytotoxicity against human PC3 cells assessed as cell growth at 10^-6 M after 48 hrs by SRB assay; conditions: PC-3, 48 h, read-out: Activity
# EKVX = test: Growth inhibition of human EKVX cells after 48 hrs by SRB assay; how it was run: as §2
# NCI-H460 [13] = test: Growth inhibition of human NCI-H460 cells after 48 hrs by SRB assay; conditions: NCI-H460, 48 h; for CC50: read-out: LC50 (the source's name); how it was run: as §2
# HCT-116 [14] = test: Growth inhibition of human HCT116 cells after 48 hrs by SRB assay; conditions: HCT-116, 48 h; how it was run: as §2
# MCF7 = test: Cytotoxicity against human MCF7 cells assessed as cell growth at 10^-6 M after 48 hrs by SRB assay; conditions: MCF7, 48 h, read-out: Activity
# HL-60 [15] = test: Cytotoxicity against human HL60 cells assessed as cell growth at 10^-5 M after 48 hrs by SRB assay; conditions: HL-60, 48 h, read-out: Activity; how it was run: as §3
compound,measurement,setting,value
COc1ccc(-c2nn3cc(-c4ccc(O)cc4O)nc3s2)cc1,growth at 10 µM,COLO [1],35%
same,growth at 10 µM,UACC-62 [2],24%
same,growth at 10 µM,ACHN,9%
same,growth at 10 µM,TK-10,7%
same,GI50,U-251,1.7 µM
same,LC50,U-251,> 100 µM
same,TGI,U-251,4.48 µM
same,GI50,[3],2.94 µM
same,LC50,[3],> 100 µM
same,TGI,[3],44.9 µM
same,GI50,T47D,1.63 µM
same,TGI,T47D,5.15 µM
same,CC50,T47D,> 100 µM
same,growth at 0.1 µM,CCRF-CEM,92%
same,growth at 0.1 µM,MOLT-4 [4],89%
same,growth at 0.1 µM,A549,99%
same,growth at 0.1 µM,HOP-92,64%
same,growth at 0.1 µM,NCI-H460 [5],101%
same,growth at 100 µM,MOLT-4 [6],-22%
same,growth at 100 µM,NCI-H226 [7],-19%
same,growth at 100 µM,COLO [8],-27%
same,growth at 100 µM,SF-268,-8%
same,growth at 100 µM,SNB-75,-37%
same,growth at 100 µM,UACC-62 [9],-72%
same,growth at 0.1 µM,CAKI-1,90%
same,growth at 0.1 µM,BT-549,94%
same,growth at 0.01 µM,HL-60 [10],96%
same,growth at 0.01 µM,NCI-H226 [11],94%
same,growth at 0.01 µM,HCC 2998,98%
same,growth at 1 µM,HCT-116 [12],86%
same,growth at 1 µM,IGROV-1,72%
same,growth at 1 µM,SN12C,80%
same,growth at 1 µM,PC-3,65%
same,GI50,EKVX,1.95 µM
same,LC50 (concentration killing 50% of cells),EKVX,> 100 µM
same,TGI,EKVX,41.2 µM
same,GI50,NCI-H460 [13],2.02 µM
same,CC50,NCI-H460 [13],> 100 µM
same,GI50,HCT-116 [14],1.76 µM
same,LC50 (50% lethal concentration),HCT-116 [14],8.25 µM
same,TGI,HCT-116 [14],3.81 µM
same,growth at 1 µM,MCF7,70%
same,growth at 10 µM,HL-60 [15],33%
COc1ccc(-c2nn3cc(-c4cccc(N)c4)nc3s2)cc1,growth at 10 µM,COLO [1],42%
same,growth at 10 µM,UACC-62 [2],26%
same,growth at 10 µM,ACHN,27%
same,growth at 10 µM,TK-10,41%
same,GI50,U-251,7.65 µM
same,LC50,U-251,> 100 µM
same,TGI,U-251,52.1 µM
same,GI50,[3],4.46 µM
same,LC50,[3],> 100 µM
same,TGI,[3],55.1 µM
same,GI50,T47D,1.37 µM
same,TGI,T47D,21.2 µM
same,CC50,T47D,> 100 µM
same,growth at 0.1 µM,CCRF-CEM,89%
same,growth at 0.1 µM,MOLT-4 [4],100%
same,growth at 0.1 µM,A549,106%
same,growth at 0.1 µM,HOP-92,53%
same,growth at 0.1 µM,NCI-H460 [5],92%
same,growth at 100 µM,MOLT-4 [6],7%
same,growth at 100 µM,NCI-H226 [7],-61%
same,growth at 100 µM,COLO [8],-56%
same,growth at 100 µM,SF-268,-34%
same,growth at 100 µM,SNB-75,-49%
same,growth at 100 µM,UACC-62 [9],-41%
same,growth at 0.1 µM,CAKI-1,76%
same,growth at 0.1 µM,BT-549,98%
same,growth at 0.01 µM,HL-60 [10],103%
same,growth at 0.01 µM,NCI-H226 [11],92%
same,growth at 0.01 µM,HCC 2998,98%
same,growth at 1 µM,HCT-116 [12],90%
same,growth at 1 µM,IGROV-1,72%
same,growth at 1 µM,SN12C,73%
same,growth at 1 µM,PC-3,53%
same,GI50,EKVX,1.01 µM
same,LC50 (concentration killing 50% of cells),EKVX,> 100 µM
same,TGI,EKVX,12.8 µM
same,GI50,NCI-H460 [13],3.36 µM
same,TGI,NCI-H460 [13],28.9 µM
same,CC50,NCI-H460 [13],> 100 µM
same,GI50,HCT-116 [14],3.51 µM
same,LC50 (50% lethal concentration),HCT-116 [14],41.4 µM
same,TGI,HCT-116 [14],14.2 µM
same,growth at 1 µM,MCF7,65%
same,growth at 10 µM,HL-60 [15],19%
